Experimental data published in ChEMBL document CHEMBL1156731, “Antifungal activity of synthetic di(hetero)arylamines based on the benzo[b]thiophene moiety” (2008).
Values after ≈ are worked out from the molar mass of the structure shown. Active and inactive are the calls of the source. The calls are words filed in the database; no cut-off is given here.

Key:
[1] = test system: Aspergillus niger; assay: Antifungal activity against Aspergillus niger ATCC 16404 after 3 days by broth macrodilution method; assay type: functional; conditions: ATCC 16404, 72 h
Outline: (§1)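 Aspergillus inoculum from 3-day SDA subcultures at 30 °C; conidial suspension in 0.85% saline, diluted in RPMI 1640 (L-glutamine, no bicarbonate, 0.165 M MOPS, pH 7.0) to 1-2 × 10^4 CFU/mL. Twofold dilutions 200-0.8 µg/mL from DMSO stock (final DMSO ≤2%); macrodilution per CLSI M38-A, 30 °C, 3 days. MIC = lowest concentration giving 80% turbidity reduction vs drug-free control; MFC by subculture on SDA. Three independent experiments in duplicate.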

[2] = test system: Candida albicans; assay: Inhibition of germ tube formation in Candida albicans M1 after 3 hrs by hemocytometer; assay type: functional, organism-based
Outline: (§2)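 Overnight SDA cultures (37 °C) were suspended in NYP medium (N-acetylglucosamine 10^-3 mol/L, YNB 3.35 g/L, proline 10^-3 mol/L, NaCl 4.5 g/L, pH 6.7) at (1.0 ± 0.2) × 10^6 CFU/mL. Compound added at 1/2, 1/4 and 1/8 MIC (1% DMSO final), 3 h at 37 °C. 100 cells counted by hemocytometer; germ tube at least blastospore diameter, pseudohyphae excluded. Mean ± SD, three experiments.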

[3] = test system: Candida albicans; assay: Inhibition of germ tube formation in Candida albicans ATCC 10231 after 3 hrs by hemocytometer; assay type: functional, organism-based; outline: as §2
[4] = test system: Candida albicans; assay: Antifungal activity against Candida albicans ATCC 10231 after 48 hrs by broth macrodilution method; assay type: functional; conditions: ATCC 10231, 48 h
Outline: (§3)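 Yeasts grown 1 day on SDA at 37 °C, subcultured, suspended in saline and diluted in MOPS-buffered RPMI 1640 (pH 7.0) to 1-2 × 10^3 CFU/mL. Broth macrodilution per CLSI M27-A2, twofold dilutions 200-0.8 µg/mL (DMSO ≤2% final), aerobic, 37 °C, 48 h. MIC = 80% turbidity reduction vs drug-free control; MFC from SDA subculture at 37 °C. Three independent experiments in duplicate.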

[5] = test system: Microsporum canis; assay: Antifungal activity against Microsporum canis FF1 after 5 days by broth macrodilution method; assay type: functional; conditions: 120 h
Outline: (§4)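 Dermatophytes grown 5 days on SDA at 30 °C, subcultured. Conidial suspensions in saline were adjusted in MOPS-buffered RPMI 1640 (pH 7.0) to 1-2 × 10^4 CFU/mL. Macrodilution adapted from CLSI M38-A with 200-0.8 µg/mL twofold dilutions (DMSO ≤2%), incubated at 30 °C for 5 days. MIC at 80% turbidity reduction vs control; MFC by SDA subculture at 30 °C. Triplicate experiments in duplicate.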

[6] = test system: Aspergillus fumigatus; assay: Antifungal activity against Aspergillus fumigatus ATCC 46645 after 3 days by broth macrodilution method; assay type: functional; conditions: ATCC 46645, 72 h; outline: as §1
[7] = test system: Nakaseomyces glabratus; assay: Antifungal activity against Candida glabrata D10R after 48 hrs by broth macrodilution method; assay type: functional
Outline: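 Broth macrodilution per CLSI M27-A2 (minor modifications). Inoculum 1-2 × 10^3 CFU/mL in RPMI 1640 with L-glutamine, MOPS-buffered 0.165 M, pH 7.0. Twofold dilutions 200-0.8 µg/mL from DMSO stock (final DMSO ≤2%). Aerobic, 37 °C, 48 h. MIC = lowest concentration giving 80% turbidity reduction versus drug-free control. Three independent experiments in duplicate.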

[8] = test system: Trichophyton mentagrophytes; assay: Antifungal activity against Trichophyton mentagrophytes FF7 after 5 days by broth macrodilution method; assay type: functional; conditions: 120 h; outline: as §4
[9] = test system: Epidermophyton floccosum; assay: Antifungal activity against Epidermophyton floccosum FF9 after 5 days by broth macrodilution method; assay type: functional; conditions: 120 h; outline: as §4
[10] = test system: Candida albicans; assay: Inhibition of germ tube formation in Candida albicans D5 after 3 hrs by hemocytometer; assay type: functional, organism-based; outline: as §2
[11] = test system: Candida albicans; assay: Antifungal activity against Candida albicans D5 after 48 hrs by broth macrodilution method; assay type: functional; outline: as §3
[12] = test system: Candida tropicalis; assay: Antifungal activity against Candida tropicalis ATCC 13803 after 48 hrs by broth macrodilution method; assay type: functional; conditions: ATCC 13803, 48 h; outline: as §3
[13] = test system: Pichia kudriavzevii; assay: Antifungal activity against Candida krusei ATCC 6258 after 48 hrs by broth macrodilution method; assay type: functional; conditions: ATCC 6258, 48 h; outline: as §3
[14] = test system: Nannizzia gypsea; assay: Antifungal activity against Microsporum gypseum FF3 after 5 days by broth macrodilution method; assay type: functional; conditions: 120 h; outline: as §4
[15] = test system: Trichophyton rubrum; assay: Antifungal activity against Trichophyton rubrum FF5 after 5 days by broth macrodilution method; assay type: functional; conditions: 120 h; outline: as §4
[16] = test system: Aspergillus flavus; assay: Antifungal activity against Aspergillus flavus F44 after 3 days by broth macrodilution method; assay type: functional; conditions: 72 h; outline: as §1
[17] = test system: Candida albicans; assay: Antifungal activity against Candida albicans ATCC 10231 assessed as red fluorescence stained with FUN1 by flow cytometry; assay type: functional
Outline: (§5)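 Overnight SDA cells suspended in RPMI 1640 at (2.0 ± 0.2) × 10^6 CFU/mL. Twofold dilutions 256 to one µg/mL applied at 35 °C, humid, no agitation, 2, 4 and 24 h. Washed; FUN-1 0.5 µM in PBS/2% glucose (20 min, 35 °C, FL2) or PI 1 µg/mL with 0.125% deoxycholate (~10 min, room temperature, FL3). ≥7500 events; marker included ≤5% of drug-free control cells.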

[18] = test system: Candida albicans; assay: Antifungal activity against Candida albicans ATCC 10231 assessed as red fluorescence stained with PI by flow cytometry; assay type: functional; outline: as §5
[19] = test system: Aspergillus fumigatus; assay: Antifungal activity against Aspergillus fumigatus ATCC 46645 assessed as red fluorescence stained with PI by flow cytometry; assay type: functional
Outline: (§6)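 Conidia from 4–7-day SDA cultures suspended in water with 0.01% Tween 80 at (2.0 ± 0.2) × 10^6 CFU/mL. Exposed to twofold dilutions 256 to one µg/mL at 35 °C, water bath with agitation, 3, 4 and 24 h. FUN-1 0.5 µM (20 min, 35 °C, FL2) or PI 1 µg/mL (1 h, 35 °C, FL3); ≥7500 events; positive-cell marker set at ≤5% of drug-free controls.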

[20] = test system: Aspergillus fumigatus; assay: Antifungal activity against Aspergillus fumigatus ATCC 46645 assessed as red fluorescence stained with FUN1 by flow cytometry; assay type: functional, organism-based; outline: as §6

Row | Structure (SMILES) | MFC [1] | MIC [1] | MFC [4] | MIC [4] | MFC [5] | MIC [5] | MFC [6] | MIC [6] | MFC [7] | MIC [7] | MFC [8] | MIC [8] | MFC [9] | MIC [9] | MFC [11] | MIC [11] | MFC [12] | MIC [12] | MFC [16] | MIC [16] | further results
1 | CCOC(=O)c1sc2ccccc2c1Nc1ccc(O)cc1O | > 100 µg/mL | > 100 µg/mL | > 200 µg/mL | 25 µg/mL (≈ 75.9 µM) | 12.5 µg/mL (≈ 38 µM) | 12.5 µg/mL (≈ 38 µM) | > 100 µg/mL | > 100 µg/mL | > 50 µg/mL | 25 µg/mL (≈ 75.9 µM) | 25 µg/mL (≈ 75.9 µM) | 12.5 µg/mL (≈ 38 µM) | 12.5 µg/mL (≈ 38 µM) | 6.25 µg/mL (≈ 19 µM) | > 50 µg/mL | 25 µg/mL (≈ 75.9 µM) | > 50 µg/mL | 50 µg/mL (≈ 152 µM) | > 100 µg/mL | > 100 µg/mL | Activity [2]: Active; Activity [3]: Active; Activity [10]: Active; MFC [13]: > 50 µg/mL; MIC [13]: 25 µg/mL (≈ 75.9 µM); MFC [14]: 25 µg/mL (≈ 75.9 µM); MIC [14]: 12.5 µg/mL (≈ 38 µM); MFC [15]: 25 µg/mL (≈ 75.9 µM); MIC [15]: 12.5 µg/mL (≈ 38 µM)
2 | c1cncc(Nc2csc3ccccc23)c1 | > 100 µg/mL | 50 µg/mL (≈ 221 µM) | 100 µg/mL (≈ 442 µM) | 50 µg/mL (≈ 221 µM) | > 12.5 µg/mL | 12.5 µg/mL (≈ 55.2 µM) | > 50 µg/mL | 25 µg/mL (≈ 110 µM) | > 50 µg/mL | 50 µg/mL (≈ 221 µM) | > 12.5 µg/mL | 12.5 µg/mL (≈ 55.2 µM) | > 12.5 µg/mL | 12.5 µg/mL (≈ 55.2 µM) | > 50 µg/mL | 50 µg/mL (≈ 221 µM) | > 100 µg/mL | 100 µg/mL (≈ 442 µM) | 100 µg/mL (≈ 442 µM) | 50 µg/mL (≈ 221 µM) | Activity [17]: 60%; Activity [2]: Active; Activity [3]: Active; Activity [18]: 40%; Activity [10]: Active; Activity [19]: 40%; MFC [13]: > 100 µg/mL; MIC [13]: 100 µg/mL (≈ 442 µM); Activity [20]: Active; MFC [14]: > 12.5 µg/mL; MIC [14]: 12.5 µg/mL (≈ 55.2 µM); MFC [15]: 12.5 µg/mL (≈ 55.2 µM); MIC [15]: 3.13 µg/mL (≈ 13.8 µM)
3 | C[C@@H]1[C@H](O)[C@@H](C)/C=C/C=C/C=C/C=C/C=C/C=C/C=C/[C@H](O[C@@H]2O[C@H](C)[C@@H](O)[C@H](N)[C@@H]2O)C[C@@H]2O[C@](O)(C[C@@H](O)C[C@@H](O)[C@H](O)CC[C@@H](O)C[C@@H](O)CC(=O)O[C@H]1C)C[C@H](O)[C@H]2C(=O)O [AMPHOTERICIN B] | 4 µg/mL (≈ 4.33 µM) | 1 µg/mL (≈ 1.08 µM) |  |  |  |  | 4 µg/mL (≈ 4.33 µM) | 2 µg/mL (≈ 2.16 µM) |  |  |  |  |  |  |  |  |  |  | 8 µg/mL (≈ 8.66 µM) | 2 µg/mL (≈ 2.16 µM) | Activity [17]: 60%; Activity [18]: 40%; Activity [19]: 40%; Activity [20]: Active
4 | CCOC(=O)c1sc2ccccc2c1Nc1ccc(O)cc1 | > 200 µg/mL | > 200 µg/mL | > 200 µg/mL | > 200 µg/mL | 1.56 µg/mL (≈ 4.98 µM) | 1.56 µg/mL (≈ 4.98 µM) | > 200 µg/mL | > 200 µg/mL | > 200 µg/mL | > 200 µg/mL | 6.25 µg/mL (≈ 19.9 µM) | 6.25 µg/mL (≈ 19.9 µM) | 12.5 µg/mL (≈ 39.9 µM) | 3.13 µg/mL (≈ 9.99 µM) | > 200 µg/mL | > 200 µg/mL | > 200 µg/mL | > 200 µg/mL | > 200 µg/mL | > 200 µg/mL | MFC [13]: > 200 µg/mL; MIC [13]: > 200 µg/mL; MFC [14]: 12.5 µg/mL (≈ 39.9 µM); MIC [14]: 6.25 µg/mL (≈ 19.9 µM); MFC [15]: 6.25 µg/mL (≈ 19.9 µM); MIC [15]: 6.25 µg/mL (≈ 19.9 µM)
5 | CCOC(=O)c1sc2ccccc2c1Nc1ccc(OC)cc1 | > 200 µg/mL | > 200 µg/mL | > 200 µg/mL | > 200 µg/mL | > 200 µg/mL | > 200 µg/mL | > 200 µg/mL | > 200 µg/mL | > 200 µg/mL | > 200 µg/mL | > 200 µg/mL | > 200 µg/mL | > 200 µg/mL | > 200 µg/mL | > 200 µg/mL | > 200 µg/mL | > 200 µg/mL | > 200 µg/mL | > 200 µg/mL | > 200 µg/mL | MFC [13]: > 200 µg/mL; MIC [13]: > 200 µg/mL; MFC [14]: > 200 µg/mL; MIC [14]: > 200 µg/mL; MFC [15]: > 200 µg/mL; MIC [15]: > 200 µg/mL
